Calls of active or inactive are those of the source. No cut-off for these calls is given here.
How the values were obtained:
SiHa = assay: Induction of cell cycle arrest in human SiHa cells assessed as decrease in cell accumulation in S phase at 40 to 80 nM incubated for 36 hrs by propidium iodide staining based flow cytometry; type: functional
Method in brief: (§1)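 Cells were treated with graded concentrations for 36 h, then fixed overnight in 70% ice-cold ethanol at 4°C and resuspended in PBS. Staining used 50 µg/ml PI plus 5 µg/ml RNase at 37°C for 30 min. DNA content was analysed by FACS to give G0/G1, S and G2/M fractions.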

[1] = target: Protein kinase C eta type (Homo sapiens) (UniProt P24723); assay: Inhibition of recombinant human full length PKCeta (2 to end residues) at 1 uM using ERMRPRKRQGSVRRRV as substrate incubated for 40 mins in presence of [gamma-33P]-ATP by scintillation counting method relative to control
Protein kinase C eta type (Homo sapiens), sequence (P24723 whole entry, the tested form may be a part): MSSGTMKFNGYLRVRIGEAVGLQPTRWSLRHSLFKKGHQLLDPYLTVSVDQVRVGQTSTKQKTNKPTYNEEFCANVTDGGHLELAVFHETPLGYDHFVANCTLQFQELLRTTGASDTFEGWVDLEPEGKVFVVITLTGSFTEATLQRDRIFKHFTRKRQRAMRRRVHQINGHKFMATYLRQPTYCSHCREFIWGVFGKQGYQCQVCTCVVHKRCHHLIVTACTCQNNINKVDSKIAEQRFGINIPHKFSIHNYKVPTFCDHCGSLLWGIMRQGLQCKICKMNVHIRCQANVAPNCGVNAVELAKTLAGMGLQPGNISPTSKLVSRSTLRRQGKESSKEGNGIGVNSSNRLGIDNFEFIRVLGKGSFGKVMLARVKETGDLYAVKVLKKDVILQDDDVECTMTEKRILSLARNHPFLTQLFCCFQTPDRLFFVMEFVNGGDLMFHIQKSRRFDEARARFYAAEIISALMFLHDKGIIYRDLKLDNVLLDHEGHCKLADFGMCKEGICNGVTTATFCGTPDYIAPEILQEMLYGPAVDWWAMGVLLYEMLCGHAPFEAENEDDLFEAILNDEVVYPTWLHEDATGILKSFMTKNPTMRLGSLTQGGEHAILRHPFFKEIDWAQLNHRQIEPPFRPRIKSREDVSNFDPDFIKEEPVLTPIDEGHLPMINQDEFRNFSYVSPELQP

[2] = target: Serine/threonine-protein kinase WNK2 (Homo sapiens) (UniProt Q9Y3S1); assay: Inhibition of recombinant human WNK2 (166 to 489 residues) at 1 uM using myelin basic protein as substrate incubated for 40 mins in presence of [gamma-33P]-ATP by scintillation counting method relative to control
[3] = target: Phosphatidylinositol 4,5-bisphosphate 3-kinase catalytic subunit gamma isoform (Homo sapiens) (UniProt P48736); assay: Inhibition of recombinant human full length PI3K p120gamma at 1 uM using phosphatidylinositol-4, 5-bisphosphate as substrate incubated for 40 mins in presence of [gamma-33P]-ATP by scintillation counting method relative to control
[4] = Toxicity in BALB/c mouse assessed as effect on blood parameter by measuring basophils content at 40 mg/kg, po administered once two days for 4 times by hematology analyzer; conditions: in vivo
[5] = target: eIF-2-alpha kinase GCN2 (Homo sapiens) (UniProt Q9P2K8); assay: Inhibition of recombinant full length human GCN2 at 1 uM using RSRSRSRSRSRSRSR as substrate incubated for 40 mins in presence of [gamma-33P]-ATP by scintillation counting method relative to control
eIF-2-alpha kinase GCN2 (Homo sapiens), sequence (Q9P2K8 whole entry): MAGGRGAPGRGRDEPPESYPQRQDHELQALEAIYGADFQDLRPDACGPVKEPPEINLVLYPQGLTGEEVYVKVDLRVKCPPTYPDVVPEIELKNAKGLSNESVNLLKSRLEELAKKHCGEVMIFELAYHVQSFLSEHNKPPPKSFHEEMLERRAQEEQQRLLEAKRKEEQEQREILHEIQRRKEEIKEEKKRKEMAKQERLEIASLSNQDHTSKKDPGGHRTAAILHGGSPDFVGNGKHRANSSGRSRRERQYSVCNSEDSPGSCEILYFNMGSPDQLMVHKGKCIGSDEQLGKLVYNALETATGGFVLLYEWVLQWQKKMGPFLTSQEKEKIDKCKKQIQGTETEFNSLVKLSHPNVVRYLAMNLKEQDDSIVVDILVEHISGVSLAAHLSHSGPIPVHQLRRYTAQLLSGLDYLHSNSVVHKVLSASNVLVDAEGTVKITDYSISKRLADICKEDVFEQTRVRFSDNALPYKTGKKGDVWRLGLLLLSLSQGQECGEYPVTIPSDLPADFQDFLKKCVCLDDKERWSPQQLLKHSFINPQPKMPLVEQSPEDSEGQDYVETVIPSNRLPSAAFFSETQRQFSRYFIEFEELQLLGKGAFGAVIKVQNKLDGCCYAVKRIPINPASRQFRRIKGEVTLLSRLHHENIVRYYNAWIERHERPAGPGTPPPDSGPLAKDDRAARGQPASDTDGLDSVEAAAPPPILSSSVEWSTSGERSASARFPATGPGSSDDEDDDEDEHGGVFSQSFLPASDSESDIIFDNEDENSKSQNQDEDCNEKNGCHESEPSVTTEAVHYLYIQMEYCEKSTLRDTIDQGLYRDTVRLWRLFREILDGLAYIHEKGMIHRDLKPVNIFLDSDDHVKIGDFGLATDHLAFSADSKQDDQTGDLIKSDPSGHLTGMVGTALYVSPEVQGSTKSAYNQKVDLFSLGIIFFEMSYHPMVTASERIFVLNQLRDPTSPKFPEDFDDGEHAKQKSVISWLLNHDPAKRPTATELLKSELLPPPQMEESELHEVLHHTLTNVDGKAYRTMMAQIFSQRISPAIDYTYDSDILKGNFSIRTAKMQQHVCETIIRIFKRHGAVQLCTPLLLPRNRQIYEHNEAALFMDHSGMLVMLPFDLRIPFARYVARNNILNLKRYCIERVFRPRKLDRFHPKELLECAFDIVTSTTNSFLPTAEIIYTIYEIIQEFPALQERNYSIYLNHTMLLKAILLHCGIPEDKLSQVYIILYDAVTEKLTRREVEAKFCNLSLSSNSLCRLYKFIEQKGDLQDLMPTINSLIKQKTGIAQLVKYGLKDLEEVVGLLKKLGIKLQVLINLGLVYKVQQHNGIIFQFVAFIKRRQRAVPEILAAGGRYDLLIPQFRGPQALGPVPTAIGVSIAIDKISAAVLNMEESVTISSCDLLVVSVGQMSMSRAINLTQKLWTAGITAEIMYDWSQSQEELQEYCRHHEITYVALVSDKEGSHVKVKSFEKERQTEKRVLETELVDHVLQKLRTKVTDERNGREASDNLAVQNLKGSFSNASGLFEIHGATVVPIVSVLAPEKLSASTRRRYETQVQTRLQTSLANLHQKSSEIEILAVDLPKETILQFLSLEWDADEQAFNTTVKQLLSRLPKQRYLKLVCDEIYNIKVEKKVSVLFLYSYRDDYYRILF
Method in brief: (§2)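 Tested at a single 1 uM in an outsourced commercial kinase-profiling panel, read as percent inhibition. Each value is the mean of two independent experiments.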

[6] = Toxicity in NOD/SCID BALB/c mouse xenografted with human SiHa cells assessed as effect on blood parameter by measuring PDW at 40 mg/kg, po administered once two days for 4 times by hematology analyzer; type: organism-based; conditions: in vivo
[7] = target: Serine/threonine-protein kinase ULK2 (Homo sapiens) (UniProt Q8IYT8); assay: Inhibition of recombinant human ULK2 (1 to 306 residues) at 1 uM using as casein substrate incubated for 40 mins in presence of [gamma-33P]-ATP by scintillation counting method relative to control; method in brief: as §2
Serine/threonine-protein kinase ULK2 (Homo sapiens), sequence (Q8IYT8 whole entry, the tested form may be a part): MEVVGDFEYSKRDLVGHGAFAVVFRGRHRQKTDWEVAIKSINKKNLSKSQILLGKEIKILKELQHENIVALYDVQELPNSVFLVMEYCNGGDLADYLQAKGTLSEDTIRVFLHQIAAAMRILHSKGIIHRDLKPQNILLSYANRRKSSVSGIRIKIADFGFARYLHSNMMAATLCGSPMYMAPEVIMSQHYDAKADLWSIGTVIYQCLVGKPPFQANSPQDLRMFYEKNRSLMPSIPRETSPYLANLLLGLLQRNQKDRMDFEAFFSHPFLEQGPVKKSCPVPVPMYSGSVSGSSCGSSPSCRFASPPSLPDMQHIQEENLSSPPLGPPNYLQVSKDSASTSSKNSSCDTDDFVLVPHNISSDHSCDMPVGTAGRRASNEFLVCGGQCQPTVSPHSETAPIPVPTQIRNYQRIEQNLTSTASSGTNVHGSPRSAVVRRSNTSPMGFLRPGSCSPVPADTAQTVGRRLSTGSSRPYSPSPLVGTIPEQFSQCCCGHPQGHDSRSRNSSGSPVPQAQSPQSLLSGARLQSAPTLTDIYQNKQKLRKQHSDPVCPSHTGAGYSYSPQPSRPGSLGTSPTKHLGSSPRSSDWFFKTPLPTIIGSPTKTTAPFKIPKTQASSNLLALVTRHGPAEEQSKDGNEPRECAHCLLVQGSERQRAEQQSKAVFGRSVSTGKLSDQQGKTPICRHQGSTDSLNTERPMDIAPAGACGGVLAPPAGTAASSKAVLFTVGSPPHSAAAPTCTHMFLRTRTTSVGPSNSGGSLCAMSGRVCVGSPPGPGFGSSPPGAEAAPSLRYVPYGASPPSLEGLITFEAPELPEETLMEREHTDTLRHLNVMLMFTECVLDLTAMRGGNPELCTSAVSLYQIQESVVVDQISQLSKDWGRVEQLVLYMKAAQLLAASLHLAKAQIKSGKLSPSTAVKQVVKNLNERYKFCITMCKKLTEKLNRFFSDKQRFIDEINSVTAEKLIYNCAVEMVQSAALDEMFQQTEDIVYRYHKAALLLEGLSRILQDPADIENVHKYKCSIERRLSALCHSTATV

[8] = target: Calcium/calmodulin-dependent protein kinase type 1G (Homo sapiens) (UniProt Q96NX5); assay: Inhibition of recombinant full length human CAMKIgamma at 1 uM using KKLRRTLSFAEPG as substrate incubated for 40 mins in presence of [gamma-33P]-ATP by scintillation counting method relative to control
Method in brief: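 Kinase panel profiling at 1 μM performed by Eurofins KinaseProfiler; percent inhibition reported as mean of two independent experiments.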

[9] = target: Vascular endothelial growth factor receptor 2 (Homo sapiens, UniProt P35968); assay: Inhibition of VEGFR2 in HUVEC cells assessed as reduction in Src phosphorylation at 20 to 40 nM incubated for 48 hrs by Western blot analysis; type: cell-based
Method in brief: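 HUVECs were maintained in 1640 medium with 10% FBS. They were treated with graded concentrations for 48 h, PBS-washed and lysed in RIPA buffer. Immunoblots were probed for total and phospho VEGFR2, STAT3, Akt, Erk1 and Src, each at 1:1000. β-actin served as loading control.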

[10] = Toxicity in BALB/c mouse assessed as effect on blood parameter by measuring MCV at 40 mg/kg, po administered once two days for 4 times by hematology analyzer; conditions: in vivo
[11] = target: Serine/threonine-protein kinase ULK1 (Homo sapiens) (UniProt O75385); assay: Inhibition of recombinant human ULK1 (1 to 314 residues) at 1 uM using casein as substrate incubated for 40 mins in presence of [gamma-33P]-ATP by scintillation counting method relative to control; method in brief: as §2
HeLa = assay: Induction of apoptosis in human HeLa cells assessed as decrease in Ki67 expression at 40 to 80 nM incubated for 48 hrs by Western blot analysis; type: functional, cell-based
Method in brief: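 Cells were treated for 48 h, washed three times with PBS, and lysed in RIPA buffer. Immunoblots used anti-Rb, anti-phospho-Rb, anti-Ki67 and anti-Bcl-2 (each 1:1000), with β-actin as loading control.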

MDA-MB-231 = assay: Induction of cell cycle arrest in human MDA-MB-231 cells assessed as decrease in accumulation in S phase at 20 to 40 nM incubated for 36 hrs by propidium iodide staining based flow cytometry; type: functional; method in brief: as §1
[12] = target: [Pyruvate dehydrogenase (acetyl-transferring)] kinase isozyme 4, mitochondrial (Homo sapiens) (UniProt Q16654); assay: Inhibition of recombinant human full length PDHK4 at 1 uM using KKKYHGHSMSDPGVSYRT as substrate incubated for 40 mins in presence of [gamma-33P]-ATP by scintillation counting method relative to control; method in brief: as §2
[Pyruvate dehydrogenase (acetyl-transferring)] kinase isozyme 4, mitochondrial (Homo sapiens), sequence (Q16654 whole entry, looked up): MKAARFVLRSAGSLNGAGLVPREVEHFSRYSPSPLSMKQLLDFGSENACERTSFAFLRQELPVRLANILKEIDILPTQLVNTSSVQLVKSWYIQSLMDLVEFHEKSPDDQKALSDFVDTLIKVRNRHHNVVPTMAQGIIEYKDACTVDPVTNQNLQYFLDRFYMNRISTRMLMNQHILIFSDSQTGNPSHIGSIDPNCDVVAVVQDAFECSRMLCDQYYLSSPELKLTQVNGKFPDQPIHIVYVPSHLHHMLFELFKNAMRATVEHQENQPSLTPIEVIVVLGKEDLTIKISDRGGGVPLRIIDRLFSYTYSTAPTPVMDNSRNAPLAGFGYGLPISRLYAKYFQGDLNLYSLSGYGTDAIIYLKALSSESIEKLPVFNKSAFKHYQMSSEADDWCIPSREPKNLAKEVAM

[13] = target: Inhibitor of nuclear factor kappa-B kinase subunit epsilon (Homo sapiens) (UniProt Q14164); assay: Inhibition of recombinant human full length IKKepsilon at 1 uM using casein as substrate incubated for 40 mins in presence of [gamma-33P]-ATP by scintillation counting method relative to control
[14] = target: Mitogen-activated protein kinase 14 (Homo sapiens) (UniProt Q16539); assay: Inhibition of recombinant human full length SAPK2a at 1 uM using myelin basic protein as substrate incubated for 40 mins in presence of [gamma-33P]-ATP by scintillation counting method relative to control; method in brief: as §2
Mitogen-activated protein kinase 14 (Homo sapiens), sequence (Q16539 whole entry): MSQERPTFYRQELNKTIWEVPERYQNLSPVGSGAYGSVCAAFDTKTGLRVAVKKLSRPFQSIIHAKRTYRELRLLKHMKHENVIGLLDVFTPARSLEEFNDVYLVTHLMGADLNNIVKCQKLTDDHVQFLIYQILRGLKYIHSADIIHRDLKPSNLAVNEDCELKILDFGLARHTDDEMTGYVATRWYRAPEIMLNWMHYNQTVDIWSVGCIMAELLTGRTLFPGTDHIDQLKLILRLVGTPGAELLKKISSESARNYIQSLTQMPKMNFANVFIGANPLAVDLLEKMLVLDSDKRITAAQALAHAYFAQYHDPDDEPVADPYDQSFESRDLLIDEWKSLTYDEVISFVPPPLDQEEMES

[15] = MRT (0 to t) in Sprague-Dawley rat at 10 mg/kg at 10 mg/kg, po by HPLC-MS analysis; type: ADME, organism-based; conditions: in vivo
[16] = target: PI3-kinase p110-delta/p85-alpha (Homo sapiens) (UniProt P27986+O00329); assay: Inhibition of recombinant human full length PI3K p110delta/p85alpha at 1 uM using phosphatidylinositol-4, 5-bisphosphate as substrate incubated for 40 mins in presence of [gamma-33P]-ATP by scintillation counting method relative to control; type: protein-complex assay
[17] = target: Proto-oncogene tyrosine-protein kinase ROS (Homo sapiens) (UniProt P08922); assay: Inhibition of recombinant human ROS (1883 to end residues) at 1 uM using KKKSPGEYVNIEFG as substrate incubated for 40 mins in presence of [gamma-33P]-ATP by scintillation counting method relative to control
[18] = target: Serine/threonine-protein kinase PAK 6 (Homo sapiens) (UniProt Q9NQU5); assay: Inhibition of recombinant human PAK6 (382 to end residues) at 1 uM using RRRLSFAEPG as substrate incubated for 40 mins in presence of [gamma-33P]-ATP by scintillation counting method relative to control
Serine/threonine-protein kinase PAK 6 (Homo sapiens), sequence (Q9NQU5 whole entry, looked up): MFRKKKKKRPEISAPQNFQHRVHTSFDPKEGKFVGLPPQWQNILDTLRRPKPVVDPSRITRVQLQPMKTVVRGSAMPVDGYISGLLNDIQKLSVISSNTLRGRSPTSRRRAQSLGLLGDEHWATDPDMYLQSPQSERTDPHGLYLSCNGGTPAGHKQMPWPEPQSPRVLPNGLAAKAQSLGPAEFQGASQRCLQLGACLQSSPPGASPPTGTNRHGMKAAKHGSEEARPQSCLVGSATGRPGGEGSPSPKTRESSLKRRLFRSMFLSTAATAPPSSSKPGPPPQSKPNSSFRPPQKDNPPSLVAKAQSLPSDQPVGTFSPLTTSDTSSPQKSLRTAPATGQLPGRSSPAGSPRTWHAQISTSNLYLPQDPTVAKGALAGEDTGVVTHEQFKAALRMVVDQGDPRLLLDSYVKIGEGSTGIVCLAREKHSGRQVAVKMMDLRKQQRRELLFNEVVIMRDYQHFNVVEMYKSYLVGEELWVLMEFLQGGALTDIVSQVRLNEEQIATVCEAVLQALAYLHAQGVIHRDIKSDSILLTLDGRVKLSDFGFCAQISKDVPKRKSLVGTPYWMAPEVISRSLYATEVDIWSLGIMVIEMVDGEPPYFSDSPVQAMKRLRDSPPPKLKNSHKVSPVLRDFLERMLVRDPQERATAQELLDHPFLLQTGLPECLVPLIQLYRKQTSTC

In the case of `Cc1ccc(NC(=O)C2(C(=O)Nc3ccc(Nc4ncc(F)c(-c5cc(F)c6nc(C)n(C(C)C)c6c5)n4)cc3)CC2)cc1`, the Activity (SiHa) is reported as “Active”, the inhibition [1] is reported as 17% and the inhibition [2] is reported as 47%. For the same compound, the inhibition [3] was 14%, the Activity [4] was “Non-Toxic” and the inhibition [5] was 0%. The Activity [6] was “Non-Toxic”, the inhibition [7] was 0% and the inhibition [8] was 5%. The inhibition [9] was “Active”, the Activity [10] was “Non-Toxic” and the inhibition [11] was 0%. For the same compound, the Activity (HeLa) was “Active”, the Activity (MDA-MB-231) was “Active” and the inhibition [12] was 0%. For the same compound, the inhibition [13] was 47%, the inhibition [14] was 0% and the MRT last [15] was 4 h. For the same compound, the inhibition [16] was 12%, the inhibition [17] was 58% and the inhibition [18] was 12%.

Source: ChEMBL document CHEMBL4406821, “Novel dual inhibitors targeting CDK4 and VEGFR2 synergistically suppressed cancer progression and angiogenesis” (Eur J Med Chem, 2019)
